Assay results: paper PMC12234697 (Scientific Reports, 2025)
Like-named read-outs stand apart in the source and are kept apart here.

Key:
[1] = tested on: HBV-expressing HepG2.2.15.7 cells; assay type: cell-based; conditions: Hepatitis B virus
Summary of the method: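 HBV-producing HepG2.2.15.7 cells (derived from HepG2.2.15) were exposed to test compound at 0.1, 0.3, 1, 3, 10, 30 and 100 µM, […]. Enveloped Dane particles in the supernatant were captured by anti-HBs immunoprecipitation, and HBV DNA was then quantified by real-time PCR with S-gene primers/probe. Cell viability was read in parallel, n = 3. IC50 and CC50 were derived from dose curves.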

[2] = Cell viability of HepG2.2.15.7 cells; assay type: cell-based; conditions: human
Summary of the method: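 HepG2.2.15.7 cells (stable high-level HBV expression) seeded at 1.5 × 10^5 cells/well, grown overnight and PBS-washed. Fresh medium with compound (0.1, 0.3, 1, 3, 10, 30, 100 µM final; DMSO stocks) added for 48 h. Cell viability measured, n = 3; CC50 derived from the dose-response.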

[3] = tested on: LHBs protein and HBc protein; assay: Western blot analysis of intracellular HBV proteins; assay type: cell-based, hepatitis B virus; conditions: HepG2.2.15.7 cells; hit compound 16 10 µM, 38 and 39 30 µM; n = 3
Summary of the method: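 Treated HepG2.2.15.7 cells were lysed in RIPA buffer and soluble protein was run on SDS-PAGE, then transferred to PVDF. Blots were blocked, then given primary antibodies (including rabbit polyclonal anti-HBc; β-actin as loading control) at 4 °C overnight and secondaries 1 h at room temperature. ECL detection; bands quantified by densitometry, n = 3.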

precore mRNA and pgRNA = assay: Measurement of intracellular HBV RNA by real-time PCR; assay type: cell-based, hepatitis B virus; conditions: HepG2.2.15.7 cells; hit compound 16 10 µM, 38 and 39 30 µM; n = 3
Summary of the method: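 Total RNA from treated HepG2.2.15.7 cells was TRIzol-extracted and reverse-transcribed with DNase treatment. SYBR Green real-time PCR used primers PCP/BC1 for precore mRNA and PGP/BC1 for precore mRNA plus pgRNA, normalised to GAPDH. n = 3; Mann-Whitney U test, p < 0.05.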

[4] = no reference given; cited from earlier work

- IC50 ([1]; HepG2.2.15.7, read-out: IC50 (HBV DNA after the immunoprecipitation)): 18.6 µM
- IC50 ([1]; HepG2.2.15.7, read-out: IC50 against HBV expressed in µg/mL): 2.8 µg/mL
SMILES: C=C[C@H]1C[N@@]2CC[C@H]1C[C@@H]2[C@@H](O)c1ccnc2ccc(OC)cc12 [Compound 39, quinidine]
- CC50 at 48 h [2]: 131 µM
- HBc protein level (western blot) [3]: no significant differences
- LHBs protein level (western blot) [3]: no significant differences
- pgRNA level compared to a control (precore mRNA and pgRNA): no significant difference
- precore mRNA level compared to a control (precore mRNA and pgRNA): no significant difference
- effective blood concentration for arrhythmia [4]: 2.3 to 5.0 µg/mL
